Here are results for 4 compounds from ChEMBL document CHEMBL1123794, “Synthesis, conformation, and dopaminergic activity of 5,6-ethano-bridged derivatives of selective dopaminergic 3-benzazepines” (J Med Chem, 1987).

The structures appear in SMILES notation.

Assay [1] can be described thus: Tested for dopamine-sensitive adenylate cyclase stimulation expressed as ED50. Format: functional. An outline of the steps:
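EC50 is the concentration giving 50% of the maximal adenylate cyclase stimulation attainable with that same compound.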

The target in assay [2] is D(2) dopamine receptor (Bos taurus) (UniProt P20288). The assay is described as follows: Inhibitory activity against Dopamine receptor D2 by displacement of [3H]spiroperidol from bovine pituitary at 10 uM. For orientation: Displacement assays read how much labelled ligand stays bound in the presence of the test substance.
Assay [3] in a line: Tested for dopamine-sensitive adenylate cyclase stimulation expressed as %DA stimulation at 10 uM. Format: functional.
Assay [4] in a line: Tested for dopamine-sensitive adenylate cyclase stimulation. Type of assay: functional.
In assay [5] the target is D(1A) dopamine receptor (Rattus norvegicus) (UniProt P18901). The assay is described as follows: Inhibitory activity against Dopamine receptor D1 by displacement of [3H]fenoldopam from homogenated rat striatum.
Sequence of D(1A) dopamine receptor (Rattus norvegicus) (P18901 whole entry): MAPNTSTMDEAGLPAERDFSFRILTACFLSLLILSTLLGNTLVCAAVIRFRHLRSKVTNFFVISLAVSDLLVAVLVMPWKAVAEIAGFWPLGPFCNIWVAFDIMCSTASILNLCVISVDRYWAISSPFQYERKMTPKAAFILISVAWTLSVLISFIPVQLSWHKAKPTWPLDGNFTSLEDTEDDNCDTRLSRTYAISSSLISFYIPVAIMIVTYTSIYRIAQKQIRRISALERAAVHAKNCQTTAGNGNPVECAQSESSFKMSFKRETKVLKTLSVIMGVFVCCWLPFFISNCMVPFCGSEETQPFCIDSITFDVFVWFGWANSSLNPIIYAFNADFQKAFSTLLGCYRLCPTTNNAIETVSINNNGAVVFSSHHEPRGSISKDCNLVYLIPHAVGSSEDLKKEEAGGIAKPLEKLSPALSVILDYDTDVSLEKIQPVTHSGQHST

Sequence of D(2) dopamine receptor (Bos taurus) (P20288 whole entry): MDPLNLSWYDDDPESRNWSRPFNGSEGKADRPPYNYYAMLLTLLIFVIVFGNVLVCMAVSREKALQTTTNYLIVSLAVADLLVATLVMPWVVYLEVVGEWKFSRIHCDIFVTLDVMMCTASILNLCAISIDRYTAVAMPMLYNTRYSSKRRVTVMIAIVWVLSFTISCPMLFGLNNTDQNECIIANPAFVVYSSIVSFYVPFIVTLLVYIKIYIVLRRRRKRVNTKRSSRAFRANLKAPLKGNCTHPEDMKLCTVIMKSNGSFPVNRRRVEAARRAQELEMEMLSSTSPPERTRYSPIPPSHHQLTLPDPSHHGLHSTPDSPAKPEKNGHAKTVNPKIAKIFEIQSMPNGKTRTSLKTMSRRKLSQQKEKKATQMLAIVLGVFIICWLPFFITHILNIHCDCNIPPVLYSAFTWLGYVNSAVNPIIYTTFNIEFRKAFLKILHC

The compound `NCCc1ccc(O)c(O)c1` registered an ED50 in assay [1] of 3500 nM.
As for `Oc1cc2c3c(c1O)CC[C@H]3CNC[C@@H]2c1ccccc1`, the inhibition – broadly, the percentage by which the read-out fell short of the control – in assay [2] came to 0%. The DA stim in assay [3] came out at 15%. Further, the Control in assay [4] was 20%. In assay [5], the K bind amounted to 1.22 µM.
As for `Oc1cc2c3c(c1O)CC[C@@H]3CNC[C@@H]2c1ccccc1`, the ED50 in assay [1] is 430 nM. Moreover, the inhibition in assay [2] amounted to 14%. This compound also had a DA stim in assay [3] of 62%. This compound also came in with a K bind in assay [5] of 0.024 µM.
In turn, `Oc1cc2c(cc1O)[C@@H](c1ccccc1)CNCC2` registered an ED50 in assay [1] of 63 nM. In addition, the DA stim in assay [3] worked out at 66%. Moreover, the K bind in assay [5] was 0.0051 µM.
